In ChEMBL document CHEMBL1148356, “Synthesis and biological evaluation of 3-heterocyclyl-7,8,9,10-tetrahydro-(7,10-ethano)-1,2,4-triazolo[3,4-a]phthalazines and analogues as subtype-selective inverse agonists for the GABA(A)alpha5 benzodiazepine binding site” (J Med Chem, 2004):

Tests used:
[1] = target: GABA-A receptor; alpha-1/beta-3/gamma-2 (Homo sapiens) (UniProt P14867+P18507+P28472); experiment: Percent change in electrophysiological response in Xenopus oocytes expressing Alpha1-beta3-gamma2 GABA-A receptor; type: functional, cell-based; conditions: Oocyte
Summary of the method: (§1)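 Two-electrode voltage clamp on Xenopus oocytes injected with human GABA-A subunit cDNAs, 24-72 h expression, perfused with modified Barth's medium at pH 7.5, clamped between -40 and -70 mV. The GABA EC20 was titrated against a 3 mM GABA maximum. […] Result is % change of control current, mean ± SE of ≥4 oocytes.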

[2] = target: T1, GABA-A receptor; alpha-2/beta-3/gamma-2 (Homo sapiens, UniProt P18507+P28472+P47869); experiment: Binding affinity towards human gamma-aminobutyric-acid A receptor alpha-2-beta-3-gamma-2 using [3H]Ro-151788 expressed in L(tk-) cells; type: cell-based
T1 sequence (P18507 whole entry): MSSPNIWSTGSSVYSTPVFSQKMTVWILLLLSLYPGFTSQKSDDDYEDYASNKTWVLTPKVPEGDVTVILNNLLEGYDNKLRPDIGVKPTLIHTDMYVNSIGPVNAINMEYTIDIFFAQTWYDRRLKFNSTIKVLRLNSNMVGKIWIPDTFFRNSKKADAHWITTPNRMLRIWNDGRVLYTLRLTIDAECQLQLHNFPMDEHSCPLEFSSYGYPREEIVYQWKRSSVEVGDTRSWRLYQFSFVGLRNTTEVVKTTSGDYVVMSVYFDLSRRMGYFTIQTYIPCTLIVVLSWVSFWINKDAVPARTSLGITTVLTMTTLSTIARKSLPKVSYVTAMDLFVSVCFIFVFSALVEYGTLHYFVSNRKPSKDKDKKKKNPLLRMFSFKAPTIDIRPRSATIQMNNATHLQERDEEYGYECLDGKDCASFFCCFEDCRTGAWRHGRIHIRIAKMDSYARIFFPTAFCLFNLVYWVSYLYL
T1 sequence (P28472 whole entry): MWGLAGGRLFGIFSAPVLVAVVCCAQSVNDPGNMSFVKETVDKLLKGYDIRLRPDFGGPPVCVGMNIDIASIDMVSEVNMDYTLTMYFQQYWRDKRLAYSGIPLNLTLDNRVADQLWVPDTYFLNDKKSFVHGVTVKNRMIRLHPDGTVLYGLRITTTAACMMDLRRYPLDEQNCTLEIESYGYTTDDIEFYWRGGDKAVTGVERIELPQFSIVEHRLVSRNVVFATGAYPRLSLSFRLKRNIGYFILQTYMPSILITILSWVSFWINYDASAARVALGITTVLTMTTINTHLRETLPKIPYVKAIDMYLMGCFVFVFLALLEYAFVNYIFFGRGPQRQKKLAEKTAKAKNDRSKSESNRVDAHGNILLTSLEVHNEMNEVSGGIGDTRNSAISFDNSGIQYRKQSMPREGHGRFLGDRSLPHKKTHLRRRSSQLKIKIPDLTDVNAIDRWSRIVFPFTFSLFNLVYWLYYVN
T1 sequence (P47869 whole entry): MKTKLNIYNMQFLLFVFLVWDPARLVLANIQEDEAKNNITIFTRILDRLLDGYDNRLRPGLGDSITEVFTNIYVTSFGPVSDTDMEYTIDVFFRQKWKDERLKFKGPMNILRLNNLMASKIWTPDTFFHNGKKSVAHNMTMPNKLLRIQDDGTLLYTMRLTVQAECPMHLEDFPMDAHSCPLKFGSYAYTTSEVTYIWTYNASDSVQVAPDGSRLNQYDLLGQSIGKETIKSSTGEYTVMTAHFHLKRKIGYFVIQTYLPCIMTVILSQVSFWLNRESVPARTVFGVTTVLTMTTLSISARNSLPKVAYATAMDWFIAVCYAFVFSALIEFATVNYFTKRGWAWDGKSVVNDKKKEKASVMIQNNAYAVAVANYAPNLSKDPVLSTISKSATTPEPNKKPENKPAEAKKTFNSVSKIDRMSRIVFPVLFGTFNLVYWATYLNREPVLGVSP

[3] = target: T2, GABA-A receptor; alpha-3/beta-3/gamma-2 (Homo sapiens, UniProt P18507+P28472+P34903); experiment: Binding affinity towards human gamma-aminobutyric-acid A receptor alpha-3-beta-3-gamma-2 using [3H]Ro-151788 expressed in L(tk-) cells; type: cell-based
T2 sequence (P18507 whole entry): T1 sequence (P18507 whole entry)
T2 sequence (P28472 whole entry): T1 sequence (P28472 whole entry)
T2 sequence (P34903 whole entry): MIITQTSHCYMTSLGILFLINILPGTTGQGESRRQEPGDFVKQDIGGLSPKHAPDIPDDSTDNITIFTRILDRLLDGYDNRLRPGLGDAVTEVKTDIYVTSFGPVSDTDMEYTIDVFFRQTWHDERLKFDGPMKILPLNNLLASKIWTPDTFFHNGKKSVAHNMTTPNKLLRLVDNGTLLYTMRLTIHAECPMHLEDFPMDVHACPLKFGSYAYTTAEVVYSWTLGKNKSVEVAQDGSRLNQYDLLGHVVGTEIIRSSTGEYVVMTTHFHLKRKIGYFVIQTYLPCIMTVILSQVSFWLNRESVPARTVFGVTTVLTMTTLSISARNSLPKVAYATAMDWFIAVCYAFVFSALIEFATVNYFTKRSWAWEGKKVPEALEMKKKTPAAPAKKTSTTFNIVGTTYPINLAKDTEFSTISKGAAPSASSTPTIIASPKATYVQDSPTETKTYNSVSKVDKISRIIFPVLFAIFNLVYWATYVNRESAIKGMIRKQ

[4] = target: GABA-A receptor; alpha-3/beta-3/gamma-2 (Homo sapiens) (UniProt P18507+P28472+P34903); experiment: Percent change in electrophysiological response in Xenopus oocytes expressing Alpha3-beta3-gamma2 GABA-A receptor; type: functional, cell-based; conditions: Oocyte; summary of the method: as §1
[5] = target: GABA-A receptor; alpha-2/beta-3/gamma-2 (Homo sapiens) (UniProt P18507+P28472+P47869); experiment: Percent change in electrophysiological response in Xenopus oocytes expressing Alpha2-beta3-gamma2 GABA-A receptor; type: functional, cell-based; conditions: Oocyte; summary of the method: as §1
[6] = target: T3, GABA-A receptor; alpha-5/beta-3/gamma-2 (Homo sapiens, UniProt P18507+P28472+P31644); experiment: Binding affinity towards human alpha-5-beta-3-gamma-2 GABA-A receptor using [3H]Ro-151788 expressed in L(tk-) cells; type: cell-based
T3 sequence (P18507 whole entry): T1 sequence (P18507 whole entry)
T3 sequence (P28472 whole entry): T1 sequence (P28472 whole entry)
T3 sequence (P31644 whole entry): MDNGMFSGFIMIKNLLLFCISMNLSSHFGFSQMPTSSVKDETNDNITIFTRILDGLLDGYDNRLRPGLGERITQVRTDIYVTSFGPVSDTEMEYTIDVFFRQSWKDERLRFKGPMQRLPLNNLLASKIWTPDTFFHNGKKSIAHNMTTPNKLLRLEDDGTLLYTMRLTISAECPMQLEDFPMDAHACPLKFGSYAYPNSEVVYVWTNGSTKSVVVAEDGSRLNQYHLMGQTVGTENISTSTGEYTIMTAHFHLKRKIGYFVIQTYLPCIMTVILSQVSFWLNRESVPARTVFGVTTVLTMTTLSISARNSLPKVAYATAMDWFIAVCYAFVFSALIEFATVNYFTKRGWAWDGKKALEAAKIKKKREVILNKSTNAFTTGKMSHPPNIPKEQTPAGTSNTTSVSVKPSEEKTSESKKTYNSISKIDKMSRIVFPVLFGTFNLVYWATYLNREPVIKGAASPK

[7] = target: T4, GABA-A receptor; alpha-1/beta-3/gamma-2 (Homo sapiens, UniProt P14867+P18507+P28472); experiment: Binding affinity towards human alpha-1-beta-3-gamma-2 GABA-A receptor using [3H]Ro-151788 expressed in L(tk-) cells; type: cell-based
T4 sequence (P14867 whole entry): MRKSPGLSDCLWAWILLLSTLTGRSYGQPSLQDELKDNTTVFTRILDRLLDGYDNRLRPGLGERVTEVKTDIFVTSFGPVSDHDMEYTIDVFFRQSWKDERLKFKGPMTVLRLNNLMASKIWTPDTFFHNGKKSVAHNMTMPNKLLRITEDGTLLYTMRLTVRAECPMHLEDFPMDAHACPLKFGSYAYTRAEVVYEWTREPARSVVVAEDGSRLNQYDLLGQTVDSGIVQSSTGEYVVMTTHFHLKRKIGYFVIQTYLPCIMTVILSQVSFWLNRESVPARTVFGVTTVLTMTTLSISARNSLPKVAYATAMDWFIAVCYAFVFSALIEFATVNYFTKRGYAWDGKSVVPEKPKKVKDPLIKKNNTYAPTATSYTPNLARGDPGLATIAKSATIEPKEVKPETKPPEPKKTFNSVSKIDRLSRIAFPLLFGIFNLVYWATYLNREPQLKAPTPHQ
T4 sequence (P18507 whole entry): T1 sequence (P18507 whole entry)
T4 sequence (P28472 whole entry): T1 sequence (P28472 whole entry)

[8] = target: GABA-A receptor; alpha-5/beta-3/gamma-2 (Homo sapiens) (UniProt P18507+P28472+P31644); experiment: Percent change in electrophysiological response in Xenopus oocytes expressing Alpha-5-beta-3-gamma-2 GABA-A receptor; type: functional, cell-based; conditions: Oocyte; summary of the method: as §1

Structure (SMILES) | Efficacy [1] [%] | Ki [2] [nM] | Ki [3] [nM] | Efficacy [4] [%] | Efficacy [5] [%] | Ki [6] [nM] | Ki [7] [nM] | Efficacy [8] [%]
Cc1ccc(-c2nc3ccc(C)cn3c2CC(=O)N(C)C)cc1 [ZOLPIDEM] | 133 | 255 | 609 | 142 | 187 | > 10000 | – | –
Cc1cc(-c2nnc3c4c(c(OCc5ccccn5)nn23)C2CCC4C2)no1 (configuration not stated) | – | 19.7 | 17.6 | 0.6 | – | 5.5 | 57.7 | -13
Cc1noc(-c2nnc3c4c(c(OCc5ccccn5)nn23)C2CCC4CC2)n1 | – | 8.5 | 3.9 | – | – | 0.77 | 28.2 | -38
Cc1nc(-c2nnc3c4c(c(OCc5cccc[n+]5[O-])nn23)C2CCC4CC2)[o+][n-]1 | – | 15.4 | 14.7 | – | – | 3.9 | 74.3 | –
Cc1cccc(COc2nn3c(-c4ccco4)nnc3c3c2C2CCC3CC2)n1 | – | 275 | 116 | – | – | 13 | 1000 | –
Cc1cccc(COc2nn3c(-c4nc(-c5ccncc5)no4)nnc3c3c2C2CCC3CC2)n1 | – | 209 | 26.4 | – | – | 2.1 | > 1000 | –
Cc1cccc(COc2nn3c(-c4cc(C)on4)nnc3c3ccccc23)n1 | 15 | – | – | 3 | 12 | – | – | -15
Cc1cccc(COc2nn3c(-c4csc(C)n4)nnc3c3c2C2CCC3CC2)n1 | – | > 1000 | > 1000 | – | – | 58 | > 1000 | –
Cc1cccc(COc2nn3c(-c4cc(C)on4)nnc3c3c2C2CCC3C2)n1 (configuration not stated) | – | 38.4 | 33.5 | 11 | – | 8.9 | 147 | -24
Cc1cccc(COc2nn3c(-c4ccsc4)nnc3c3c2C2CCC3CC2)n1 | – | – | – | – | – | – | – | 7
Cc1cccc(COc2nn3c(-c4ccccn4)nnc3c3c2C2CCC3CC2)n1 | – | 227 | 104 | – | – | 15.3 | 518 | –
Cc1cc(-c2nnc3c4c(c(OCc5ccccn5)nn23)CCCC4)no1 | 0.4 | 3.5 | 1.6 | -15 | -6 | – | 4.2 | -23
Cc1cccc(COc2nn3c(-c4coc(C)n4)nnc3c3c2C2CCC3CC2)n1 | – | 57 | 46 | – | – | 6.8 | 280 | –
Cc1noc(-c2nnc3c4c(c(OCc5cccnc5)nn23)C2CCC4CC2)n1 | – | 5.7 | 4.2 | – | – | 0.93 | 26.8 | –
Cc1cccc(COc2nn3c(-c4nc(-c5ccccc5)no4)nnc3c3c2C2CCC3CC2)n1 | – | 203 | 227 | – | – | 19.2 | > 1000 | –
CCc1noc(-c2nnc3c4c(c(OCc5cccc(C)n5)nn23)C2CCC4CC2)n1 | – | 34 | 21 | – | – | 3.5 | 171 | –
Cc1cccc(COc2nn3c(-c4ncn(C)n4)nnc3c3c2C2CCC3CC2)n1 | – | > 1000 | > 1000 | – | – | 214 | > 1000 | –
Cc1noc(-c2nnc3c4c(c(OCc5ccc(C)c(C)n5)nn23)C2CCC4CC2)n1 | 1 | 9.8 | 8.6 | -21 | – | 0.39 | 48.6 | -25
Cc1cccc(COc2nn3c(-c4nc(-c5cccnc5)no4)nnc3c3c2C2CCC3CC2)n1 | – | 166 | 69.6 | – | – | 3.3 | > 1000 | –
Cc1cccc(COc2nn3c(-c4ncnn4C)nnc3c3c2C2CCC3CC2)n1 | – | > 1000 | > 1000 | – | – | 253 | > 1000 | –
Cc1cccc(COc2nn3c(-c4cccs4)nnc3c3c2C2CCC3CC2)n1 | – | 66 | 22 | – | – | 4 | 115 | –
Cc1noc(-c2nnc3c4c(c(OCc5ccccc5C#N)nn23)C2CCC4CC2)n1 | – | 2.9 | 1.7 | – | – | 0.44 | 17.5 | -45
Cc1noc(-c2nnc3c4c(c(OCc5ncc[nH]5)nn23)C2CCC4CC2)n1 | – | 35.9 | 19.4 | – | – | 3.8 | 159 | -26
Cc1cccc(COc2nn3c(-c4ccoc4)nnc3c3c2C2CCC3CC2)n1 | 27 | – | – | -4 | -5 | – | – | -24
Cc1cccc(COc2nn3c(-c4nc(C(C)C)no4)nnc3c3c2C2CCC3CC2)n1 | – | 68.4 | 83.9 | – | – | 6.5 | > 1000 | –
